The values below come from publication PMC7993281 (Clinical and Translational Science, 2020).

The data set is described as follows: Single-ascending dose. The format is in vivo, human. To be noted: for Tmax / half-life / CL renal: human, oral; for Tmax / half-life: plasma. Summed up: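 Healthy men, single oral 10–2,000 mg after a 10-hour fast. The 300 mg cohort was repeated 30 min after a high-fat, high-calorie breakfast following at least 7 days washout. Plasma sampled up to 48 h; 300 mg urine collected at 0–12, 12–24 and 24–48 h. Validated LC-MS/MS with noncompartmental analysis. Fed/fasted GMR with 90% CI; Tmax compared by nonparametric median difference.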

Turning to `CCCCCN1C[C@H](O)[C@@H](O)[C@H](O)[C@@H]1CO` [sinbaglustat, (2S,3R,4R,5S)‐2‐(hydroxymethyl)‐1‐pentylpiperidine‐3,4,5‐triol], the “fraction of dose excreted unchanged in urine” value (300 mg single dose) is listed as “About half”. Besides, the “median difference in Tmax, fed vs fasted” value (300 mg single dose, high‐fat, high‐calorie meal, 90% CI 0.50–1.70) was 1 h. Also, the Tmax reads like this: (100 mg, single dose 100 mg, fasted, median (range)) 1.4 h; (300 mg, single dose 300 mg fasted, median (range)) 0.9 h; (300 mg, single dose 300 mg fed, median (range)) 2.25 h; (1000 mg, single dose 1,000 mg, fasted, median (range)) 1.5 h; (2000 mg, single dose 2,000 mg, fasted, median (range)) 2 h; (male, across single doses 10 to 2,000 mg) 0.9 to 2 h. The half-life runs as follows: (1000 mg) 11.6 h; (male) roughly 12 h. Besides, the CL renal is, setting by setting: (urine and plasma, 300 mg) 225 mL/min; (male, plasma and urine, 300 mg) 225 mL/min. For the same compound, the “duration of distribution phase” value (single dose) is ~ 24 hours. Moreover, the “UPE, percentage of dose excreted unchanged in urine” value (single dose 300 mg fasted, geometric mean (95% CI)) was 48.74 (43.53, 54.59) %.
